Calls of active or inactive are those of the source. The calls are words filed in the database; no cut-off is given here.
Legend:
[1] = Cmax in rat at 100 mg/kg, iv administered as 0.5 hrs infusion by HPLC-MS method; format: ADME, organism-based; parameters: dose 100 mg/kg, route intravenous; conditions: in vivo
[2] = tested on: Enterobacter cloacae; test: Inhibition of Enterobacter cloacae ECL1058 SHV-11 assessed as ertapenem MIC at 4 ug/ml by broth microdilution method
[3] = tested on: Klebsiella pneumoniae; test: Inhibition of Klebsiella pneumoniae KP1008 KPC-2 assessed as meropenem MIC at 4 ug/ml by broth microdilution method
Procedure, shortened: (§1)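 CLSI broth microdilution (M07-A9, 2012) MIC of the carbapenem against clinical serine carbapenemase-producing strain, tested alone and with the inhibitor held at a fixed 4 μg/mL.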

[4] = tested on: Enterobacter cloacae; test: Inhibition of Enterobacter cloacae ECL1058 SHV-11 assessed as imipenem MIC at 4 ug/ml by broth microdilution method
[5] = Half life in rat at 1000 mg/kg, iv administered as 0.5 hrs infusion by HPLC-MS method; format: ADME, organism-based; conditions: in vivo
[6] = Cmax in human at 1 g administered as 3 hrs of infusion; format: ADME, organism-based; parameters: dose 1 g; conditions: in vivo, iv
[7] = biological target: Dipeptidyl peptidase 2 (Homo sapiens, UniProt Q9UHL4); test: Inhibition of dipeptidyl peptidase 7 (unknown origin) using H-Lys-Pro-AMC as substrate preincubated for 10 mins followed by substrate addition measured for 30 mins by spectrophotometric analysis
Procedure, shortened: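 DPP7 (commercial) in 50 mM Na-acetate, pH 5.8. Preincubated 10 min at 37 °C with inhibitor at several concentrations, then H-Lys-Pro-AMC (listed at 100 μM) added and fluorescence monitored for 30 min. Activity was relative to a no-treatment control; IC50 is the concentration giving half inhibition.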

[8] = tested on: Klebsiella oxytoca; test: Inhibition of Klebsiella oxytoca KX1019 OXA-2 assessed as ertapenem MIC at 4 ug/ml by broth microdilution method
[9] = biological target: Beta-lactamase TEM (Enterobacter cloacae) (UniProt Q6W9J1); test: Inhibition of Enterobacter cloacae ECL1058 TEM-1 assessed as meropenem MIC at 4 ug/ml by broth microdilution method
[10] = biological target: Beta lactamase TEM-1 (Klebsiella pneumoniae) (UniProt Q7B899); test: Inhibition of Klebsiella pneumoniae KP1004 TEM-1 assessed as biapenem MIC at 4 ug/ml by broth microdilution method; procedure, shortened: as §1
[11] = tested on: Klebsiella pneumoniae; test: Antibacterial activity against Klebsiella pneumoniae KP1004 by broth microdilution method; format: functional, organism-based
[12] = tested on: Klebsiella oxytoca; test: Inhibition of Klebsiella oxytoca KX1017 SHV-30 assessed as meropenem MIC at 4 ug/ml by broth microdilution method
[13] = biological target: Beta lactamase TEM-1 (Klebsiella pneumoniae) (UniProt Q7B899); test: Inhibition of Klebsiella pneumoniae KP1084 TEM-1 assessed as ertapenem MIC at 4 ug/ml by broth microdilution method; procedure, shortened: as §1
[14] = biological target: Beta-lactamase (Enterobacter cloacae) (UniProt P05364); test: Inhibition of Enterobacter cloacae ECL1002 AmpC assessed as cefepime MIC at 4 ug/ml by broth microdilution method
[15] = tested on: Klebsiella oxytoca; test: Inhibition of Klebsiella oxytoca KX1017 SHV-30 assessed as biapenem MIC at 4 ug/ml by broth microdilution method
[16] = biological target: T1, Class A carbapenemase (Enterobacter cloacae) (UniProt A7WP95); test: Inhibition of Enterobacter cloacae ECL1058 KPC-3 assessed as imipenem MIC at 4 ug/ml by broth microdilution method
T1 sequence (whole entry): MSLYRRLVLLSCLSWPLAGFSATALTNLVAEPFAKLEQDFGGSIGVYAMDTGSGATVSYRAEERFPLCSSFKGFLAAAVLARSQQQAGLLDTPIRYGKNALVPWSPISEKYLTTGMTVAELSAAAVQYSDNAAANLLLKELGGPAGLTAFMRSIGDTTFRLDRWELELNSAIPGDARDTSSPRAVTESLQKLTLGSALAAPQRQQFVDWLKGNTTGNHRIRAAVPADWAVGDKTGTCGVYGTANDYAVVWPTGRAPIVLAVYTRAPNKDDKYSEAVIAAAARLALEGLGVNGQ

[17] = tested on: Klebsiella pneumoniae; test: Inhibition of Klebsiella pneumoniae KP1087 SHV-11 assessed as ertapenem MIC at 4 ug/ml by broth microdilution method; procedure, shortened: as §1
[18] = tested on: Klebsiella pneumoniae; test: Inhibition of Klebsiella pneumoniae KP1082 KPC-2 assessed as imipenem MIC at 4 ug/ml by broth microdilution method
[19] = tested on: Klebsiella pneumoniae; test: Inhibition of Klebsiella pneumoniae KP1004 KPC-2 assessed as imipenem MIC at 4 ug/ml by broth microdilution method; procedure, shortened: as §1
[20] = biological target: Beta-lactamase (Enterobacter cloacae) (UniProt P05364); test: Inhibition of Enterobacter cloacae ECL1061 AmpC assessed as cefepime MIC at 4 ug/ml by broth microdilution method
[21] = tested on: Klebsiella pneumoniae; test: Inhibition of Klebsiella pneumoniae KP1087 KPC-2 assessed as ertapenem MIC at 4 ug/ml by broth microdilution method; procedure, shortened: as §1
[22] = Clearance in rat at 300 mg/kg, iv administered as 0.5 hrs infusion by HPLC-MS method; format: ADME, organism-based; conditions: in vivo
[23] = biological target: Neutrophil elastase (Homo sapiens, UniProt P08246); test: Inhibition of neutrophil elastase (unknown origin) using MeOSuc-AAVP-AMC as substrate preincubated for 10 mins followed by substrate addition measured for 30 mins by spectrophotometric analysis
Procedure, shortened: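 Purified commercial enzyme, mixed with inhibitor across a concentration range in 50 mM Tris-HCl pH 7.5, 1 M NaCl and held 10 min at 37 °C. MeOSuc-AAVP-AMC (30 μM) then added and fluorescence followed for 30 min. Rates expressed relative to untreated control. IC50 taken as the concentration giving 50% inhibition. AEBSF and leupeptin served as positive controls.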

[24] = biological target: Carbapenem-hydrolyzing beta-lactamase KPC (Klebsiella pneumoniae) (UniProt Q9F663); test: Inhibition of Klebsiella pneumoniae KP1083 KPC-3 assessed as meropenem MIC at 4 ug/ml by broth microdilution method; procedure, shortened: as §1
[25] = biological target: T2, Beta-lactamase SHV-1 (Klebsiella pneumoniae) (UniProt P0AD64); test: Inhibition of Klebsiella pneumoniae KP1083 SHV-1 assessed as imipenem MIC at 4 ug/ml by broth microdilution method
T2 sequence (whole entry): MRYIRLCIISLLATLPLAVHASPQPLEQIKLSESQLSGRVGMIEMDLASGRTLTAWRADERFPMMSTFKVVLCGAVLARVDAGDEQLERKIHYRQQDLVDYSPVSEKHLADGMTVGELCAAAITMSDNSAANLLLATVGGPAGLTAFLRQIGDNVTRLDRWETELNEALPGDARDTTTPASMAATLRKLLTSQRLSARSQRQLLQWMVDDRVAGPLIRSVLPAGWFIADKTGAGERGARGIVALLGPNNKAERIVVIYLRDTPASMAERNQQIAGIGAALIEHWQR

[26] = biological target: Class A carbapenemase KPC-2 (Escherichia coli) (UniProt A8DS27); test: Inhibition of Escherichia coli EC1007 KPC-3 assessed as imipenem MIC at 4 ug/ml by broth microdilution method
[27] = biological target: Beta-lactamase (Klebsiella pneumoniae) (UniProt Q93LQ9); test: Inhibition of Klebsiella pneumoniae KP1084 KPC-3 assessed as imipenem MIC at 4 ug/ml by broth microdilution method

Sequence of Neutrophil elastase (P08246 whole entry): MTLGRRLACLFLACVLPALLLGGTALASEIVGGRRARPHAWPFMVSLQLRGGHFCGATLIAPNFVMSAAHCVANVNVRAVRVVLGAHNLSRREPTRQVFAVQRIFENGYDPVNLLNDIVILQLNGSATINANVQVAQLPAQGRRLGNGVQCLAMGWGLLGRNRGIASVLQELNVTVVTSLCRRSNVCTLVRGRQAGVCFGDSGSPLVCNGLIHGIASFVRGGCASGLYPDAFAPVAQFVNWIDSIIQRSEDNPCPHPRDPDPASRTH

O=C(O)C[C@@H]1CC[C@H](NC(=O)Cc2cccs2)B(O)O1 [VABORBACTAM]
Cmax [1]: 231 µg/mL
MIC [2]: 0.25 µg/mL
MIC [3]: ≤ 0.06 µg/mL
MIC [4]: 0.25 µg/mL
half-life [5]: 24 min
Cmax [6]: 22 µg/mL
IC50 [7]: > 1000 µM
MIC [8]: 0.25 µg/mL
MIC [9]: < 0.06 µg/mL
MIC [10]: < 0.06 µg/mL
Activity [11]: inactive
MIC [12]: < 0.06 µg/mL
MIC [13]: 4 µg/mL
MIC [14]: 0.5 µg/mL
MIC [15]: < 0.06 µg/mL
MIC [16]: 0.25 µg/mL
MIC [17]: 2 µg/mL
MIC [18]: 0.13 µg/mL
MIC [19]: ≤ 0.06 µg/mL
MIC [20]: 2 µg/mL
MIC [21]: 2 µg/mL
clearance [22]: 21 mL/min/kg
IC50 [23]: > 1000 µM
MIC [24]: < 0.06 µg/mL
MIC [25]: 0.13 µg/mL
MIC [26]: 0.13 µg/mL
MIC [27]: 0.25 µg/mL

Reference: ChEMBL document CHEMBL3576866, “Discovery of a Cyclic Boronic Acid β-Lactamase Inhibitor (RPX7009) with Utility vs Class A Serine Carbapenemases” (J Med Chem, 2015)
